High-throughput results (PubChem BioAssay)
A selection: hits, their analogues and other compounds. The true share with any hit is near 1.9%.
NadD block: inhibitors of Staphylococcus aureus NadD | purified NadD enzyme, colorimetric absorbance read-out | inhibition, % at 20 µM | 360,000 tested, 0.78% active; in the data active = inhibition above about 26%
HCV core dimer: HCV core protein dimerization inhibition | AID 1899 | inhibition, % at 5 µM | 300,000 tested, 0.33% active | TR-FRET GST/Flag-core106 dimerization, 1536-well;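 active = inhibition above the mean of all tested compounds plus 3 SD, set per screening campaign, cut at about 45% in these data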
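Assay system – GST-tagged and Flag-tagged HCV core protein residues 1-106 · Quantity – core106 proteins, GST 13.5 nM and Flag 17 nM · Benchmarks – unlabelled core106 and no-GST-core106 wells · Read-out basis – percent inhibition of core106 dimerization signal · Detection – time-resolved FRET, ex 340 nm, em 617 and 671 nm · Schedule – 4 h at 22.5 °C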
Tb MetRS inh: blocks T. brucei methionyl-tRNA synthetase activity | purified T. brucei MetRS, ATP depletion, Kinase-Glo luminescence | inhibition, % at 11.9 µM | 360,000 tested, 0.4% active | AID 624268;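 active = inhibition above a per-plate cutoff of the control wells' mean inhibition plus 3 SD, cut at about 5.5% in these data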;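 note: 0% = DMSO wells median and 100% = median of wells with control inhibitor compound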
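Material – parasite MetRS enzyme · Medium – HEPES-MgCl2-KCl buffer plus DTT, spermine, BSA, pyrophosphatase · Reagent – ATP, methionine and E. coli bulk tRNA substrates · Times – 15 min enzyme-compound preincubation, 2 h reaction, 10 min detection, 25 °C · Measured by – luminescence of leftover ATP · Evaluation – percent inhibition relative to median high and low control wells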
Rce1 inhib: yeast Ras-converting enzyme inhibition | 290,000 tested, 0.27% active | calls only | yeast membranes, quenched prenylated peptide cleavage fluorescence;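 active = fall in fluorescence gain of 50% or more versus controls, with final raw signal at or below 3038400; inconclusive = same 50% fall but final raw signal above 3038400; inactive = fall in fluorescence gain under 50%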;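 note: plate controls were neutral control wells for no effect and wells lacking membranes for full effect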
Target sequence (Q03530 whole entry, looked up): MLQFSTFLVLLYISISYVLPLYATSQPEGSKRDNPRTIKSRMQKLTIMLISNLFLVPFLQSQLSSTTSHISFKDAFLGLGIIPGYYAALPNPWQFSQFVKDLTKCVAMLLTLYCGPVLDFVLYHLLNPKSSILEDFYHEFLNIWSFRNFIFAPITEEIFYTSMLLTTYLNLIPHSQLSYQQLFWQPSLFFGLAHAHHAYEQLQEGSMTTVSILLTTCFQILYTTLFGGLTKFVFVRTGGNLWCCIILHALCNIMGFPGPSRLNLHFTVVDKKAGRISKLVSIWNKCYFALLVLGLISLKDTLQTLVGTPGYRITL
Pemphigus Ab inh: human desmoglein-3 autoantibody binding inhibition; P32926; DSG3-coupled beads, scFv-anti-DSG3-GFP binding, flow cytometry; active compounds read low; binding (percent of control), % at 10 µM; 310,000 tested, 0.48% active; AID 588358;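 active = binding more than 3 SD below its plate's average and above zero; inconclusive = below that plate limit but binding exactly zero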;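 note: hits lower antibody fragment binding to DSG3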
* marks the source's active call; other numbers are inactive results.

How did O=C(CN1C(=O)NC2(CCCC2)C1=O)Nc1cccc(Cl)c1Cl do in these assays?
NadD block: -5.2; HCV core dimer: 4.0; Tb MetRS inh: -0.5; Rce1 inhib: inactive; Pemphigus Ab inh: 56.6*

Results for COc1c(O)ccc(/C=C(\C#N)c2nc3ccccc3[nH]2)c1[N+](=O)[O-] ?
NadD block: -0.6; HCV core dimer: -26.0; Tb MetRS inh: 0.6; Rce1 inhib: inactive; Pemphigus Ab inh: 102.6

Results for CC(=O)N1CCc2nc3ccccc3cc21 ?
NadD block: -0.1; Tb MetRS inh: -0.1; Pemphigus Ab inh: 102.9

What do the screens show for `COc1ccc(-n2c(C)cc(/C=C3\SC(=S)NC3=O)c2C)cc1`?
NadD block: 44.8*; HCV core dimer: -32.4; Tb MetRS inh: -0.7; Rce1 inhib: inactive; Pemphigus Ab inh: 99.1

What do the screens show for `O=C(OCC(=O)N1CCOCC1)c1ccccc1OCc1ccc(Cl)cc1`?
NadD block: -2.5; Tb MetRS inh: -0.2; Pemphigus Ab inh: 126.0

Results for CCOC(=O)C(C)N1c2cccc3cccc(c23)S1(=O)=O (configuration not stated) ?
NadD block: -1.2; Tb MetRS inh: 0.3; Pemphigus Ab inh: 99.6

What do the screens show for `CC(C)NC(=O)c1cc(-c2ccc3c(c2)OCO3)on1`?
NadD block: -2.0; HCV core dimer: -3.0; Tb MetRS inh: -0.1; Rce1 inhib: inactive; Pemphigus Ab inh: 106.6

Results for CCOC(=O)C1=C(CSc2nc3c(cc2C#N)CN(C)CC3)OC(N)=C(C#N)C1c1ccccc1 (configuration not stated) ?
NadD block: 11.4; HCV core dimer: 52.4*; Tb MetRS inh: -1.1; Rce1 inhib: inactive; Pemphigus Ab inh: 107.3

How did Cc1ccc(NC(=O)CSc2nnc(-c3ccco3)c(-c3ccco3)n2)cc1 do in these assays?
NadD block: 15.8; HCV core dimer: 50.6*; Tb MetRS inh: -0.5; Rce1 inhib: inactive; Pemphigus Ab inh: 95.3

Results for Cc1cccc(NS(=O)(=O)c2ccc(NC(=O)N3CCCCC3)cc2)c1 ?
NadD block: -0.8; HCV core dimer: 5.8; Tb MetRS inh: -0.4; Rce1 inhib: inactive; Pemphigus Ab inh: 104.2

Results for C=CCC1(O)C(=O)N2C(=C1C(=O)OCC)c1ccc3ccccc3c1CC2(C)C (configuration not stated) ?
NadD block: -5.8; HCV core dimer: 7.9; Tb MetRS inh: -1.5; Rce1 inhib: inactive

How did Cc1cccc(C(=O)NNC(=O)c2cc3cc4ccccc4nc3s2)c1 do in these assays?
NadD block: 6.7; HCV core dimer: 25.4; Tb MetRS inh: -1.2; Rce1 inhib: inactive

What do the screens show for `CCOC(=O)c1c(N)sc2c1CCSC2`?
NadD block: 13.6; HCV core dimer: 54.5*; Tb MetRS inh: -1.6; Rce1 inhib: inactive; Pemphigus Ab inh: 108.0

How did C=CCSc1nnc2c(n1)OC(c1cccnc1)Nc1ccccc1-2 (configuration not stated) do in these assays?
NadD block: -4.4; HCV core dimer: -5.5; Tb MetRS inh: -0.9; Rce1 inhib: inactive; Pemphigus Ab inh: inconclusive

What do the screens show for `COC/C=C/C1=CC2=CC(=O)C(C)(OC(=O)c3cnc4ccccc4n3)C(=O)C2=CN1c1ccc(CO)cc1` (configuration not stated)?
HCV core dimer: 55.8*; Rce1 inhib: inactive

Results for Cc1ccsc1C(=O)NNC(=O)COc1ccccc1Cl ?
NadD block: -0.9; HCV core dimer: -3.4; Tb MetRS inh: -0.2; Rce1 inhib: inactive; Pemphigus Ab inh: -0.8*

What do the screens show for `C/C(CC1(O)C(=O)Nc2ccccc21)=N\O` (configuration not stated)?
NadD block: -10.8; HCV core dimer: -1.9; Tb MetRS inh: -0.9; Rce1 inhib: active; Pemphigus Ab inh: 99.9

What do the screens show for `Cn1c(O)c(N=NC(=O)CNC(=O)c2ccccc2)c2ccccc21`?
NadD block: -3.2; HCV core dimer: -13.6; Tb MetRS inh: 0.1; Rce1 inhib: inactive; Pemphigus Ab inh: -36.5*

What do the screens show for `Cc1cc(NC(=O)c2ccc(S(=O)(=O)N3CCOCC3)cc2)no1`?
NadD block: 0.1; HCV core dimer: -1.3; Tb MetRS inh: -1.3; Rce1 inhib: inactive; Pemphigus Ab inh: 89.0
